The target of data set [1] is T1, progesterone receptor (Homo sapiens, UniProt P06401).
T1 sequence (P06401 whole entry): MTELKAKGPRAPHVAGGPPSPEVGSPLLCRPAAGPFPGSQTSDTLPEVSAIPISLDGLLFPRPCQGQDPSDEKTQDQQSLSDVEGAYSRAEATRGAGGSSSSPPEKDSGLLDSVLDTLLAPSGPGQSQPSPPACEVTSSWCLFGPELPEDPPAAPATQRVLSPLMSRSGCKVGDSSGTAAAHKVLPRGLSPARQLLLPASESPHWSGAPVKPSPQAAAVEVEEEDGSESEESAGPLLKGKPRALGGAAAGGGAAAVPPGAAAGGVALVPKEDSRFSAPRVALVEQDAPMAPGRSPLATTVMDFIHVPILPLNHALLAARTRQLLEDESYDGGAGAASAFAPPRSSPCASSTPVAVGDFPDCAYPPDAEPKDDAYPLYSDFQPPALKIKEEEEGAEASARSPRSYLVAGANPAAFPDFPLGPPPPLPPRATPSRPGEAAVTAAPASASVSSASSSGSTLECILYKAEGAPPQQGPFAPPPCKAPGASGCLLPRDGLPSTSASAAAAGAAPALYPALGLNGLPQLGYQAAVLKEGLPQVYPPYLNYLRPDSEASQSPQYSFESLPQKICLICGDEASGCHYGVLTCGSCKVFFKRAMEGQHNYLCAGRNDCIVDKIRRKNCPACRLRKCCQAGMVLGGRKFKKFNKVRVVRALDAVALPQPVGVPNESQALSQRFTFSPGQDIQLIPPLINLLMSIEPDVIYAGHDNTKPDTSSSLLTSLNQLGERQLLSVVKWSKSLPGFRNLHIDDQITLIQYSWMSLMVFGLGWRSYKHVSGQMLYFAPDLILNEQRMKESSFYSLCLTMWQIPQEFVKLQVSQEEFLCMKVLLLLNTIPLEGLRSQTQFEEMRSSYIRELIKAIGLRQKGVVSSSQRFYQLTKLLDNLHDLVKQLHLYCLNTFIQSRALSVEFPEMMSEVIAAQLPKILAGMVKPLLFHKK
Nature of the data set: Inhibition of radioligand binding to progesterone receptor (unknown origin) at 1 uM relative to control.

Data set [2] can be described thus: Cmax in Sprague-Dawley CD-1 rat plasma at 3 mg/kg, po administered as cassette dose via gavage measured up to 24 hrs by LC/MS analysis. Type of data set: ADME, organism-based. Also noted: dose 3 mg/kg, route oral. The essentials:
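Three male Sprague Dawley CD-1 rats (220-250g) with jugular vein catheters; three test compounds plus a reference dosed together by oral gavage, 3mg/kg each, in DMSO:0.5% methylcellulose 10:90 (0.6mg/mL per compound), 5mL/kg. Plasma sampled pre-dose and at 0.25, 0.5, 1, 2, 4, 6, 8, 24 h; LC/MS.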

For data set [3], the target named is T2, estrogen receptor (Homo sapiens, UniProt P03372).
T2 sequence (P03372 whole entry): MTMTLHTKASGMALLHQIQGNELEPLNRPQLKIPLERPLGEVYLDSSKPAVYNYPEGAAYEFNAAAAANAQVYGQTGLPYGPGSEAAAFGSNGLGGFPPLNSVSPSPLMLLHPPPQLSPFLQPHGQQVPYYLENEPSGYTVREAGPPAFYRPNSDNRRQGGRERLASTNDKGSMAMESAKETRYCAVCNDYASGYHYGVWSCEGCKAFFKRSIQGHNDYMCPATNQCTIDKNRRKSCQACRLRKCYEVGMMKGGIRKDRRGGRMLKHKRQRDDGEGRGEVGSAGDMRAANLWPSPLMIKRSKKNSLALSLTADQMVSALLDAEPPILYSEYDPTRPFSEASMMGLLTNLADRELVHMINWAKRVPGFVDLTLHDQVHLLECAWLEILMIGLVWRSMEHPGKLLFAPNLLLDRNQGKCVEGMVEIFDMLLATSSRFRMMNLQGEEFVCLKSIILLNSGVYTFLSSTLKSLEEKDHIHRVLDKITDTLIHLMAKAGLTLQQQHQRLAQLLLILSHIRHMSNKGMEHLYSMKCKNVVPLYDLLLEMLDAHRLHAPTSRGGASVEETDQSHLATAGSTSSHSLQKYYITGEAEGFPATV
The experiment in a line: Inhibition of radioligand binding to estrogen receptor (unknown origin) at 1 uM relative to control.

Data set [4] can be described thus: Protein binding in monkey plasma. Type of data set: ADME, cell-free, Macaca mulatta. Conditions: rhesus monkey, read-out: PPB (converted).
Data set [5] is described as follows: Oral bioavailability in Sprague-Dawley CD-1 rat plasma at 5 mg/kg administered through gavage measured up to 24 hrs by LC/MS analysis. The format is ADME, organism-based. Put shortly:
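Jugular-catheterized male Sprague Dawley CD-1 rats (220-250g). Oral arm: five rats, 5mg/kg gavage, 1mg/mL in DMSO:0.5% methylcellulose 10:90, 5mL/kg, sampled pre-dose and 0.25-24 h. i.v. arm: three rats, 1mg/kg, 0.5mg/mL in DMSO:PEG400:propylene glycol 10:45:45, sampled pre-dose and 0.08-24 h. Plasma by LC/MS.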

Data set [6] addresses T3, Cytochrome P450 2B6 (Homo sapiens, UniProt P20813).
T3 sequence (P20813 whole entry): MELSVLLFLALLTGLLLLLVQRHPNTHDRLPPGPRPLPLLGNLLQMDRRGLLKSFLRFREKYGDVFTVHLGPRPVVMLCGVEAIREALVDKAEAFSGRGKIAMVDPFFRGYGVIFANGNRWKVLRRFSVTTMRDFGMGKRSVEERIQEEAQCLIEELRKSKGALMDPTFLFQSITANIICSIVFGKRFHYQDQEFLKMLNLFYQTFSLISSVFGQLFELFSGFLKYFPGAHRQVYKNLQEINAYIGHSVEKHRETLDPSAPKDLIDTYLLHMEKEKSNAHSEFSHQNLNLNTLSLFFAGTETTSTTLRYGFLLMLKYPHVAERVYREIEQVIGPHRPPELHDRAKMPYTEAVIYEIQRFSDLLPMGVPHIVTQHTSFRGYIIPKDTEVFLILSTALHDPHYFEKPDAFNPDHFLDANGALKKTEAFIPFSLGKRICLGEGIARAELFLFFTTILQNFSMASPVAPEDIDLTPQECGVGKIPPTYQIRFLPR
The experiment in a line: Time-dependent inhibition of CYP2B6 (unknown origin). The format is ADME.

Data set [7] has as its system Rattus norvegicus. The experiment in a line: In vivo antagonist activity at glucocorticoid receptor in Sprague-Dawley rat cortisone model of exogenous Cushing's syndrome assessed as inhibition of plasma insulin levels at 7.5 mg/kg, po bid via gavage for 6 days pretreated for 12 hrs followed by cortisone 21-acetate treatment measured 24 hrs after last cortisone 21-acetate treatment. Type of data set: functional, organism-based. Put shortly: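 Male Sprague Dawley rats (200-250 g) got vehicle daily for a 3-day baseline, then groups of eight were dosed. Test agent was suspended in DMSO:Tween 80:0.5% HPMC (10:0.1:89.9) and given by oral gavage twice daily for 6 days. Cortisone 21-acetate was given at 30 mg/kg s.c. once daily in 1% methylcellulose. Tail-vein blood was taken 24 h after the last cortisone dose (12 h after the last test dose). Glucose was read with a clinical reagent and insulin by rat ELISA.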

Calls of active or inactive are those of the source. The calls are words filed in the database; no cut-off is given here.

Turning to `Cn1cc(S(=O)(=O)N2CCC3=Cc4c(cnn4-c4ccc(F)cc4)C[C@]3(C(=O)c3cc(C(F)(F)F)ccn3)C2)cn1` [RELACORILANT], the inhibition at 1 µM in data set [1] and in data set [3] was < 10% throughout. For the same molecule, the concentration in data set [2] peaked (Cmax) at 262 ng/mL. Besides, the fraction unbound in data set [4] was 0.011. The bioavailability (usually the share of a dose that reaches the circulation, judged against a reference dose that is usually intravenous) in data set [5] was determined as 89%. In addition, in data set [6], the TDI entry was “Not Active”. Further, the inhibition (as a rule, the share of the control response that was lost under treatment) in data set [7] was “Active”.
